Converted amounts (≈) assume the structure as drawn.
Legend:
[1] = Inhibition of Trypanosoma brucei glyceraldehyde-3-phosphate dehydrogenase
[2] = target: T1, Trypanothione reductase (Trypanosoma cruzi, UniProt P28593); experiment: Inhibition of Trypanosoma cruzi trypanothione reductase
[3] = target: CYP2D6 (Homo sapiens, UniProt P10635); experiment: Inhibition of human CYP2D6 at 10 uM by P450-Glo assay relative to control; type: ADME
Method in brief: (§1)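 P450-Glo luminescent platform: CYP action on each substrate generates light; decreased light taken as inhibition.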

[4] = target: T1, Trypanothione reductase; experiment: Non-competitive inhibition of Trypanosoma cruzi trypanothione reductase assessed as reduction in NADPH consumption using varying levels of trypanothione disulfide as substrate by Lineweaver-Burk plot analysis
Method in brief: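 Same TcTR assay with two fixed inhibitor concentrations and TS2 at 20, 40, 60, 100, 200 μM; inhibition type from Lineweaver–Burk plots; Ki by nonlinear least-squares fit of direct plot; inhibitor assays at least duplicate.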

[5] = target: Trypanothione reductase (Trypanosoma cruzi) (UniProt P28593); experiment: Inhibition of Trypanosoma cruzi trypanothione reductase assessed as reduction in NADPH consumption at 20 uM using 40 uM trypanothione disulfide as substrate by spectrophotometric method relative to control
Method in brief: (§2)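 Recombinant TcTR (5–10 mU) at 25 °C in 40 mM HEPES, 1 mM EDTA, pH 7.5, 100 μM NADPH, 5% DMSO; started with trypanothione disulfide; NADPH consumption read at 340 nm; percentage inhibition calculated.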

[6] = Solubility in PBS after overnight incubation by nephelometry; type: physicochemical
[7] = target: T2, Pteridine reductase, putative (Trypanosoma brucei) (UniProt Q581W1); experiment: Inhibition of Trypanosoma brucei pteridine reductase 1 assessed as reduction in conversion of dihydrobiopterin to tetrahydrobiopterin at 10 uM up to 50 mins in presence of NADPH by cytochrome c reduction coupled photometric assay relative to control
T2 sequence (whole entry): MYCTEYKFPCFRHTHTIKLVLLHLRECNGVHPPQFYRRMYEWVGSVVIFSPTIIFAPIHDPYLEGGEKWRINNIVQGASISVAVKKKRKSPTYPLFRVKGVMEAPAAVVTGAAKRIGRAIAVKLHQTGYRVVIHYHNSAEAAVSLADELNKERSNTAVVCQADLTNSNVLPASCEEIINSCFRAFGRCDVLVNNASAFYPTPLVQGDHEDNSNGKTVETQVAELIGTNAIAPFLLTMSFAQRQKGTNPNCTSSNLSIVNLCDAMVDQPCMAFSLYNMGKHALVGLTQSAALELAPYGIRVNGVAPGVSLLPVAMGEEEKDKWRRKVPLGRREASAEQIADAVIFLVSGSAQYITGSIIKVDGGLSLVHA

[8] = target: CYP2C19 (Homo sapiens, UniProt P33261); experiment: Inhibition of human CYP2C19 at 10 uM by P450-Glo assay relative to control; type: ADME; method in brief: as §1
[9] = target: Trypanothione reductase (Trypanosoma cruzi) (UniProt P28593); experiment: Inhibition of Trypanosoma cruzi trypanothione reductase assessed as reduction in NADPH consumption at 20 uM using 100 uM trypanothione disulfide as substrate by spectrophotometric method relative to control; method in brief: as §2
[10] = target: CYP3A4 (Homo sapiens, UniProt P08684); experiment: Inhibition of human CYP3A4 at 10 uM by P450-Glo assay relative to control; type: ADME; method in brief: as §1
[11] = target: CYP2C9 (Homo sapiens, UniProt P11712); experiment: Inhibition of human CYP2C9 at 10 uM by P450-Glo assay relative to control; type: ADME; method in brief: as §1
[12] = target: hERG (KCNH2) (Homo sapiens, UniProt Q12809); experiment: Inhibition of Tracer Red binding to human ERG expressed in membranes at 10 uM by fluorescence polarization assay relative to control; details: membranes expressing human ERG, probe Tracer Red
Method in brief: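 Fluorescence polarization displacement of a high-affinity red fluorescent tracer from hERG channel–containing membrane fraction.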

[13] = tested on: 786-0; experiment: Cytotoxicity against human 786-O cells assessed as mitochondrial viability at 10 uM by CMXRos staining based high-content imaging analysis relative to control; type: cell-based; details: 786-0, 10 µM
Method in brief: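 786-O cells kept in RPMI-1640 with 2 mM glutamine, 10% FCS, streptomycin and penicillin G; mitochondria of live cells stained with MitoTracker Red CMXRos and imaged by high-content imaging.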

[14] = Cytotoxicity against human A549 cells assessed as cell growth at 10 uM by CellTiter-Glo assay relative to control; type: cell-based; details: read-out: Activity
Method in brief: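 A549 cells; cellular ATP measured by CellTiter-Glo luminescence as a proxy for cell number; paclitaxel 10 μM as positive control.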

[15] = target: T3, CYP1A2 (Homo sapiens, UniProt P05177); experiment: Inhibition of human CYP1A2 at 10 uM by P450-Glo assay relative to control; type: ADME; method in brief: as §1
T3 sequence (P05177 whole entry): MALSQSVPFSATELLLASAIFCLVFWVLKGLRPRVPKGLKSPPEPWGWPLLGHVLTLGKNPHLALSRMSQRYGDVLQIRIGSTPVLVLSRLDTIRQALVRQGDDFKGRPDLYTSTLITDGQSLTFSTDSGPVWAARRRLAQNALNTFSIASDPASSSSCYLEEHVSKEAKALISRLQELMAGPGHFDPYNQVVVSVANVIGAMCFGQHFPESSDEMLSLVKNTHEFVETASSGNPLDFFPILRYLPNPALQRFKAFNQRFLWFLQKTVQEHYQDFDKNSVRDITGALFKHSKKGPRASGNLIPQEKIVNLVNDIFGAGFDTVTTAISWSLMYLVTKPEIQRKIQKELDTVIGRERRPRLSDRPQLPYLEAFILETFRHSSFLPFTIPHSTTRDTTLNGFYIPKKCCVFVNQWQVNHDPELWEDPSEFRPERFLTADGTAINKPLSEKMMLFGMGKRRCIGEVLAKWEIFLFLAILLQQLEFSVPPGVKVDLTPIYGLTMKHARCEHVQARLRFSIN

[16] = target: T4, Pteridine reductase 1 (Leishmania major) (UniProt Q01782); experiment: Inhibition of Leishmania major pteridine reductase 1 assessed as reduction in conversion of dihydrobiopterin to tetrahydrobiopterin at 10 uM up to 50 mins in presence of NADPH by cytochrome c reduction coupled photometric assay relative to control
T4 sequence (whole entry): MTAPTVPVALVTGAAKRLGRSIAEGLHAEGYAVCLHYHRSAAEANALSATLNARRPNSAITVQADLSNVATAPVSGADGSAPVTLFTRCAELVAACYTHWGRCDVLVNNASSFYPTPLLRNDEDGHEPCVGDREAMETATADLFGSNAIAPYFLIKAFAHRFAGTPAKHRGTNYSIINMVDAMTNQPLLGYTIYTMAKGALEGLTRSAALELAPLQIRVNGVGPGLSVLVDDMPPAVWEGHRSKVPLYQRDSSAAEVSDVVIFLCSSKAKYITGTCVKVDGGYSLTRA

[17] = Solubility in pH 7.4 Hanks simulated body fluid after overnight incubation by nephelometry; type: physicochemical

T1 sequence (P28593 whole entry): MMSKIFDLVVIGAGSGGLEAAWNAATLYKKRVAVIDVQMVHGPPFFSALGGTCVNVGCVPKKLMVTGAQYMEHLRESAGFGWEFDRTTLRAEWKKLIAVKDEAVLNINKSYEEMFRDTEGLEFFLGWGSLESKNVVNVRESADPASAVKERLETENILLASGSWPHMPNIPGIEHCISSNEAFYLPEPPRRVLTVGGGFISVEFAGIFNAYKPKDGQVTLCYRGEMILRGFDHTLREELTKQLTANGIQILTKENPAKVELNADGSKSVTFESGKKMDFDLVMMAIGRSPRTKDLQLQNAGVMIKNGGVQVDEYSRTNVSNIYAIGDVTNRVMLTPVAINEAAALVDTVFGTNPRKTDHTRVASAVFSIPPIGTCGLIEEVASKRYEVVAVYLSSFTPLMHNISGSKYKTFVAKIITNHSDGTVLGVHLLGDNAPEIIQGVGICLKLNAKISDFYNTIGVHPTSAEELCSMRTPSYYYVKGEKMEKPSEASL
Chain of Trypanothione reductase (Trypanosoma cruzi) (P28593 whole entry, looked up): as the sequence (P28593 whole entry) above
Chain of CYP2C9 (P11712 whole entry): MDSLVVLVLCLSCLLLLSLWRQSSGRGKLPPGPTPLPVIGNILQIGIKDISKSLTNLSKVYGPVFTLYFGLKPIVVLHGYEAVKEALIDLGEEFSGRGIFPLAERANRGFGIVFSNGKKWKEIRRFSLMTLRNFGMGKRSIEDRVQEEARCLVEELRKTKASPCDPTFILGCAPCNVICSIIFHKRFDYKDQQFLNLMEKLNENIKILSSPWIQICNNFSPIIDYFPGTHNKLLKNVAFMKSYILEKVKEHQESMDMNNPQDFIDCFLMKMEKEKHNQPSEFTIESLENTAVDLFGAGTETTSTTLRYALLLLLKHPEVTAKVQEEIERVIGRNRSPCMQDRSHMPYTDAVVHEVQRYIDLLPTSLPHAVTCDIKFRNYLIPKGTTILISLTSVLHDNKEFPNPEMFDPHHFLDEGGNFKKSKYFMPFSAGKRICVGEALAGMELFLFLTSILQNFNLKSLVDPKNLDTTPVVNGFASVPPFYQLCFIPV
Chain of hERG (KCNH2) (Q12809 whole entry): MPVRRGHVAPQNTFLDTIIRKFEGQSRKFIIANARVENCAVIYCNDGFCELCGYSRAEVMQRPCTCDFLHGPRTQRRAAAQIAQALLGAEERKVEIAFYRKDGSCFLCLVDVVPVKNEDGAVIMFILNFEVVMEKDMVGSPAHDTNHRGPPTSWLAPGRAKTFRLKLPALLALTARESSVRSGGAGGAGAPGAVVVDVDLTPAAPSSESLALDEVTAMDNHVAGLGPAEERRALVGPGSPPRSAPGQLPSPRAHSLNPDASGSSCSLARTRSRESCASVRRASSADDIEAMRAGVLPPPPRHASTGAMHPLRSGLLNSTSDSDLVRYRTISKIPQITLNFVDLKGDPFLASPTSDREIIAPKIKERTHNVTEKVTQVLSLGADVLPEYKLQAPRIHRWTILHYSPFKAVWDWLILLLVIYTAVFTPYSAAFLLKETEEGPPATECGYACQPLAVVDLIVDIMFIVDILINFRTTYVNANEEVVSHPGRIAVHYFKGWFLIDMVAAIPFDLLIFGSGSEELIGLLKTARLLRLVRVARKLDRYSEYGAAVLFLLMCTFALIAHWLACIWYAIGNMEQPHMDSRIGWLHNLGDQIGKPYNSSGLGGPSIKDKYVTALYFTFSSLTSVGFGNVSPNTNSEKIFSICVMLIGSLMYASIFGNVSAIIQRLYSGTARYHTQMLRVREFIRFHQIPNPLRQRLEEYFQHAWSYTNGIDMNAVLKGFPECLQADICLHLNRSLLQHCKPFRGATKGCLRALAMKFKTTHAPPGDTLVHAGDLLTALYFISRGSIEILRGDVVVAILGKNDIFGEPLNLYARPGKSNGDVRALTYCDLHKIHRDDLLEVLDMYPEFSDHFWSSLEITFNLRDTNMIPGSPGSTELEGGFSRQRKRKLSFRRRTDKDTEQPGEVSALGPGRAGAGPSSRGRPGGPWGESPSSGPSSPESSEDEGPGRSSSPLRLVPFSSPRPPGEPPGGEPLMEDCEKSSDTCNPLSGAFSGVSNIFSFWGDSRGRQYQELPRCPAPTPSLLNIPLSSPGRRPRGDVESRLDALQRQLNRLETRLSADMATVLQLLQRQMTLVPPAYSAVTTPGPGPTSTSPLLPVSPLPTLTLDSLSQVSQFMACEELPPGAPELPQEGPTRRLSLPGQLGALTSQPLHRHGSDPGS
Chain of CYP3A4 (P08684 whole entry): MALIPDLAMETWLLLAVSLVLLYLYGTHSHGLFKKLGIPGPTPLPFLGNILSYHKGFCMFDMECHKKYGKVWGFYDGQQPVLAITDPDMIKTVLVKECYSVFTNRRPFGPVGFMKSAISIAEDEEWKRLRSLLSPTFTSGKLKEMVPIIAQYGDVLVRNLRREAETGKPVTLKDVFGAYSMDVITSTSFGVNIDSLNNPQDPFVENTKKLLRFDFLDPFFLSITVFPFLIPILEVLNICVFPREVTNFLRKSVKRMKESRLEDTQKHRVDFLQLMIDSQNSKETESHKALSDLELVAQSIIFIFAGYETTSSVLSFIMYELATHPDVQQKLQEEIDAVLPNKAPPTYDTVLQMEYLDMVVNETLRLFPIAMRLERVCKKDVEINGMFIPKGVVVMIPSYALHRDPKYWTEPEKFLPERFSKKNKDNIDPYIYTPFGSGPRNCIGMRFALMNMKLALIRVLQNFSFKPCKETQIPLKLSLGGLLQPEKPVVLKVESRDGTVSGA
Chain of CYP2D6 (P10635 whole entry): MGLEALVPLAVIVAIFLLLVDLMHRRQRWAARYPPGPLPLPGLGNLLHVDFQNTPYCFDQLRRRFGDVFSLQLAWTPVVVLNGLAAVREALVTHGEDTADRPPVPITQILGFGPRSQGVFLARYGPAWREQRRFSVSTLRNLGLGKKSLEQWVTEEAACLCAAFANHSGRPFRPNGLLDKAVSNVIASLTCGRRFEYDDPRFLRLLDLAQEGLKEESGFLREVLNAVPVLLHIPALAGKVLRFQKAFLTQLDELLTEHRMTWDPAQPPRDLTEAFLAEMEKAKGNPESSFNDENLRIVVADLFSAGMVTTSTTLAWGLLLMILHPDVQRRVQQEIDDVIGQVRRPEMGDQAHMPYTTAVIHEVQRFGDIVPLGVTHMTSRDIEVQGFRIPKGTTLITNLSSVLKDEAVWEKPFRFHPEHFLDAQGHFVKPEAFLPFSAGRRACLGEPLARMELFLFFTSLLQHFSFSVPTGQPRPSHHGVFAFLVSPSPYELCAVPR
Chain of CYP2C19 (P33261 whole entry): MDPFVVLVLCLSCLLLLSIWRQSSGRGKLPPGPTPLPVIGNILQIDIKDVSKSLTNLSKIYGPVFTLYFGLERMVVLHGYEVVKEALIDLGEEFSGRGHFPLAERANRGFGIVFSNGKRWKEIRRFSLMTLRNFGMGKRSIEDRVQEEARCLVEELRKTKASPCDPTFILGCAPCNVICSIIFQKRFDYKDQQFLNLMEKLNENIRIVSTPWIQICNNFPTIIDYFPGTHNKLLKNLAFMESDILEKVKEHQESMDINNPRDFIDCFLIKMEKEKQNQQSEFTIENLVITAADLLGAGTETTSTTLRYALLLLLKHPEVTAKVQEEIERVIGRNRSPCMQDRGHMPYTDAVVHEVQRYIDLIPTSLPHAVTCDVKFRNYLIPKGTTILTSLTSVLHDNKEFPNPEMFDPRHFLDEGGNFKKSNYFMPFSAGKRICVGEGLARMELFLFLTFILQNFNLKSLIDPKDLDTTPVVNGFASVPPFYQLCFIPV

`CN(C)CCOc1cc2ccc(OC3=CC(=O)c4cc5ccccc5cc4C3=O)cc2oc1=O` gave an IC50 [1] of 5.4 µM and a Ki [2] of 2.3 µM.
`COc1cccc2c1C(=O)c1oc3c(c1C2=O)c(=O)oc1ccccc13` showed an inhibition at 10 µM [3] of 108%, a Ki [4] of 22.4 µM and an inhibition [5] of 42.6%. The solubility kinetic [6] was 70 µM (≈ 24.2 µg/mL), the inhibition [7] was -5.69% and the inhibition at 10 µM [8] was 55.5%. The inhibition [9] was 41.1%, the inhibition at 10 µM [10] was 38.5% and the inhibition at 10 µM [11] was 89.3%. It also gave an inhibition at 10 µM [12] of 42.7%, an Activity [13] of 89.95% and a viability at 10 µM [14] of 166%. It also gave an inhibition at 10 µM [15] of 99.2%, an inhibition [16] of -3.51% and a solubility kinetic [17] of 35 µM (≈ 12.1 µg/mL).
